From PubChem BioAssay
An excerpt weighted towards active compounds, which were near 2.9% of everything screened.
S100A4 inh HTS: inhibitors of S100A4-myosin IIA peptide binding, primary screen, biochemical, fluorescence polarization, TAMRA-MyoIIA peptide. inhibition, % at 10.7 µM. actives 0.14% (n = 360,000);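 active = mean inhibition of at least 70% across replicates, with every replicate also reaching that level; inconclusive = mean inhibition reaches 70% but some replicates fall short; inactive = mean inhibition below 70%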
Target sequence (P26447 whole entry, looked up): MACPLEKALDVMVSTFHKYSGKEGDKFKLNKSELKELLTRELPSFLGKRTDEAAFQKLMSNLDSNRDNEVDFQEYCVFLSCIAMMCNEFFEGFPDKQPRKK
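System – human S100A4 monomer protein, biochemical binding assay · Buffer or medium – Calcium-containing HEPES buffer, pH 7.2 · Timing – 5 min between mix addition and reading · Also added – TAMRA-labelled myosin IIA heavy-chain peptide probe, 5 nM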
C2C12 statin: suppressors of statin myotoxicity in C2C12 myotubes, primary screen, cell-based, single point, plate reader. C2C12 myotubes + simvastatin, ATP luminescence, 48 h; scaled: DMSO 0, geranylgeraniol control 100. rescue of ATP level, % at 7.49 µM. actives 0.78% (n = 330,000);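 active = mean ATP rescue above about 67%, or every replicate alone reaching that limit, limit read from the data, passing the limit was not always enough; inconclusive = no clear call, values can overlap the other calls; inactive = mean under the limit and some replicate under it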;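 also: myotubes were challenged with 10 µM simvastatin during compound exposure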
DENV2 CPE rescue: inhibitors of DENV2 cytopathic effect, primary screen, cell-based, plate reader, single concentration; DENV2-infected cells, cytopathic effect rescue; AID 651640, 2012; CPE inhibition, % at 9.99 µM; actives 1.7% (n = 350,000); in the data active = CPE inhibition above about 20%, passing the limit was not always enough; inconclusive = no clear call, values can overlap the other calls; tested in BHK-21 cells
PGC1a acetyl inh: inhibitors of PGC1a acetylation signal, primary screen, cell-based, U2OS, AlphaScreen, inhibitor mode. AlphaScreen anti-acetyl-lysine; with virally co-expressed GCN5 acetyltransferase. inhibition, % at 15.6 µM. actives 0.17% (n = 350,000);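 active = every replicate shows inhibition of at least 40%; inconclusive = mean inhibition at least 40% but some replicate below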
SIRT5 inh: SIRT5 desuccinylase inhibitors, primary screen, biochemical, fluorescence imaging, single point, set 5 | NAD-dependent protein deacylase sirtuin-5, mitochondrial (Homo sapiens), Q9NXA8 | Purified SirT5, succinyl-peptide AMC, trypsin-coupled fluorescence | inhibition, % at 15 µM | actives 1.1% (n = 330,000); in the data active = inhibition above about 15%; inconclusive = no clear call, values can overlap the other calls
Target sequence (Q9NXA8 whole entry, looked up): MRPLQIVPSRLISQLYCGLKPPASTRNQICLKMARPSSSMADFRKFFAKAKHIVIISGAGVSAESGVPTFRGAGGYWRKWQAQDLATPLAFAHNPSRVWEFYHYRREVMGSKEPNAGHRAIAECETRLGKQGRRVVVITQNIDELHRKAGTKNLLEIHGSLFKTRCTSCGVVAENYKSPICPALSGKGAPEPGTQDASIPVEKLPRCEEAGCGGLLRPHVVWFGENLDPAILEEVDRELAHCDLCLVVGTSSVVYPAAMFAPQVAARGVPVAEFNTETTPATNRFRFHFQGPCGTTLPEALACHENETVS
Numbers stand for hits.

Results for O=C(Nc1ccccc1)Nc1ccc2c(c1)[C@@H]1C[C@H](CC(=O)N3CCOCC3)O[C@H](CO)[C@@H]1O2 ?
C2C12 statin: inactive; DENV2 CPE rescue: inactive; PGC1a acetyl inh: inactive

Results for CO[C@@H]1CN(C)C(=O)c2cc(NC(C)=O)ccc2OC[C@@H](C)N(Cc2cncnc2)C[C@@H]1C ?
S100A4 inh HTS: inactive; C2C12 statin: inactive; DENV2 CPE rescue: inactive; PGC1a acetyl inh: inactive

What do the screens show for `O=C(Cc1cccc2ccccc12)NN1C(=O)CSC1=S`?
S100A4 inh HTS: inactive; DENV2 CPE rescue: inactive; PGC1a acetyl inh: inactive; SIRT5 inh: inactive

How did COc1ccc(CN2C[C@H](C)[C@@H](OC)CN(C)C(=O)c3cc(NC(C)=O)ccc3OC[C@@H]2C)cc1 do in these assays?
S100A4 inh HTS: inactive; C2C12 statin: inactive; DENV2 CPE rescue: inactive; PGC1a acetyl inh: inactive; SIRT5 inh: inactive

What do the screens show for `CC1(C)CC(NC(=O)CC2CCCCC2)CC(C)(C)N1`?
C2C12 statin: inactive; PGC1a acetyl inh: inactive

Results for C[C@H](CO)N1C[C@H](C)[C@@H](CN(C)C(=O)Nc2ccccc2)Oc2ccc(NS(=O)(=O)c3ccc(F)cc3)cc2C1=O ?
S100A4 inh HTS: inactive; C2C12 statin: inactive; DENV2 CPE rescue: inactive; PGC1a acetyl inh: inactive; SIRT5 inh: inactive

What do the screens show for `CC(=O)OCO/N=[N+](\[O-])N1CCCC1`?
S100A4 inh HTS: inactive; DENV2 CPE rescue: 24.2; PGC1a acetyl inh: inactive; SIRT5 inh: inactive

What do the screens show for `COCCNC(=S)N(C)[C@H]1C[C@H]2c3[nH]c4c(-c5ccc6c(c5)OCO6)cccc4c3CCN2C(=O)[C@H]1[C@H](C)O`?
S100A4 inh HTS: inactive; DENV2 CPE rescue: inactive; SIRT5 inh: inactive

Results for C[C@H]1CN([C@@H](C)CO)C(=O)c2cc(NS(=O)(=O)c3ccccc3)ccc2O[C@@H]1CN(C)Cc1ccc(Oc2ccccc2)cc1 ?
S100A4 inh HTS: inactive; C2C12 statin: inactive; DENV2 CPE rescue: inactive; PGC1a acetyl inh: inactive; SIRT5 inh: inactive

How did N#CCCCSc1nnc(CSc2nc3ccccc3s2)n1-c1ccccc1 do in these assays?
C2C12 statin: 102.7; PGC1a acetyl inh: inactive

How did COc1ccc(NC(=O)N(C)C[C@H]2Oc3ccc(NS(=O)(=O)c4cn(C)cn4)cc3CC(=O)N([C@@H](C)CO)C[C@H]2C)cc1 do in these assays?
S100A4 inh HTS: inactive; C2C12 statin: inactive; DENV2 CPE rescue: inconclusive; PGC1a acetyl inh: inactive; SIRT5 inh: inactive

How did Cc1ccc(CNC(=O)CNS(=O)(=O)c2cccc3nsnc23)cc1 do in these assays?
C2C12 statin: 101; PGC1a acetyl inh: inactive

How did CCOC(=O)c1c(-c2ccc(C)cc2)csc1NC(=O)CCN1CC(C)OC(C)C1 (centres undefined) do in these assays?
S100A4 inh HTS: inactive; DENV2 CPE rescue: inactive; PGC1a acetyl inh: inactive; SIRT5 inh: 20

How did O=C(N[C@@H]1CC[C@@H](CCNC(=O)c2cnccn2)O[C@H]1CO)c1ccc2c(c1)OCO2 do in these assays?
S100A4 inh HTS: inactive; C2C12 statin: inactive; DENV2 CPE rescue: inactive; PGC1a acetyl inh: inactive; SIRT5 inh: inactive

Results for CC(C)CC#Cc1cnc2c(c1)C(=O)N([C@H](C)CO)C[C@H](C)[C@H](CN(C)C(=O)C1CCOCC1)O2 ?
S100A4 inh HTS: inactive; C2C12 statin: inactive; DENV2 CPE rescue: inactive; PGC1a acetyl inh: inactive; SIRT5 inh: inactive

How did O=C(NCc1ccccn1)[C@@H]1[C@@H](CO)[C@@H]2Cn3c(cccc3=O)[C@@H]2N1CCc1ccccc1 do in these assays?
S100A4 inh HTS: inactive; C2C12 statin: inactive; DENV2 CPE rescue: inactive; SIRT5 inh: 16

Results for CCCc1cn(CC[C@@H]2CC[C@H](NC(=O)C3CCCCC3)[C@@H](CO)O2)nn1 ?
S100A4 inh HTS: inactive; C2C12 statin: inactive; DENV2 CPE rescue: inactive; PGC1a acetyl inh: inactive; SIRT5 inh: 15.7

What do the screens show for `CC=Cc1ccc2n(c1=O)C[C@@H]1[C@@H](CO)[C@H](C(=O)NC3Cc4ccccc4C3)N(CC3CC3)[C@H]21` (mixture of isomers)?
S100A4 inh HTS: inactive; C2C12 statin: inactive; DENV2 CPE rescue: 75; SIRT5 inh: inactive

How did O=S(=O)(c1ccc(F)cc1)N1CCCCN2[C@H](CO)[C@@H](c3ccc(-c4ccccc4F)cc3)[C@@H]2C1 do in these assays?
S100A4 inh HTS: inactive; PGC1a acetyl inh: inactive; SIRT5 inh: inactive

Results for COc1ccccc1N1C(=O)C2CCC(c3ccccc3)CC2C1=O (centres undefined) ?
S100A4 inh HTS: inactive; DENV2 CPE rescue: 23; PGC1a acetyl inh: inactive; SIRT5 inh: inactive

Results for CO[C@H]1CN(C)C(=O)c2cc(NC(=O)CC(F)(F)F)ccc2OC[C@@H](C)NC[C@H]1C ?
S100A4 inh HTS: inactive; DENV2 CPE rescue: 26; SIRT5 inh: inactive

How did C[C@H](CO)N1C[C@H](C)[C@@H](CN(C)Cc2ccc(-c3ccccc3)cc2)Oc2c(NC(=O)c3ccc(-c4nccs4)cc3)cccc2C1=O do in these assays?
S100A4 inh HTS: inactive; C2C12 statin: inactive; DENV2 CPE rescue: inactive; PGC1a acetyl inh: inactive; SIRT5 inh: inactive

What do the screens show for `CC(C)c1cn(CC[C@@H]2CC[C@@H](NC(=O)C3CCOCC3)[C@H](CO)O2)nn1`?
S100A4 inh HTS: inactive; DENV2 CPE rescue: inactive; PGC1a acetyl inh: inactive; SIRT5 inh: inactive

What do the screens show for `COc1ccc(NC(=O)N(C)C[C@H]2Oc3ccc(NS(=O)(=O)c4c(C)noc4C)cc3C(=O)N([C@H](C)CO)C[C@@H]2C)cc1`?
S100A4 inh HTS: inactive; C2C12 statin: 124; DENV2 CPE rescue: 22; PGC1a acetyl inh: inactive; SIRT5 inh: inactive

What do the screens show for `CN(C)C(=O)c1ccc(-c2ccccc2[C@@H]2[C@@H](CO)N(C(=O)C3CCCCC3)[C@H]2C#N)cc1`?
S100A4 inh HTS: inactive; DENV2 CPE rescue: 29; PGC1a acetyl inh: inactive; SIRT5 inh: inactive

What do the screens show for `COCCOc1cc(-n2cccc2)c(Cl)cc1Cl`?
S100A4 inh HTS: inactive; C2C12 statin: inactive; DENV2 CPE rescue: inactive; PGC1a acetyl inh: inactive; SIRT5 inh: inactive

What do the screens show for `COc1ccc2c(CC(=O)NNC(=O)c3ccc(C)cc3)coc2c1`?
S100A4 inh HTS: inactive; C2C12 statin: inactive; DENV2 CPE rescue: inactive; PGC1a acetyl inh: inactive; SIRT5 inh: 21

How did COc1cc2c(cc1OC)C(c1cc(OC)c(OC)c(OC)c1)NCC2 (centres undefined) do in these assays?
S100A4 inh HTS: inactive; C2C12 statin: 113.2; PGC1a acetyl inh: inactive

How did Cc1noc(C)c1S(=O)(=O)Nc1cccc2c1O[C@H](CN(C)C(=O)Nc1ccc(C(F)(F)F)cc1)[C@H](C)CN([C@H](C)CO)C2=O do in these assays?
S100A4 inh HTS: inactive; DENV2 CPE rescue: inactive; PGC1a acetyl inh: inactive; SIRT5 inh: inactive

What do the screens show for `O=C(N/N=C/c1ccc(OC2CSC2)cc1)c1ccc(CN2CCOCC2)cc1`?
S100A4 inh HTS: inactive; DENV2 CPE rescue: inactive; PGC1a acetyl inh: inconclusive; SIRT5 inh: 28

How did COc1ccc(C#Cc2ccc([C@H]3[C@H](CO)N4CCCCN(C(=O)c5ccncc5)C[C@@H]34)cc2)cc1 do in these assays?
S100A4 inh HTS: inactive; C2C12 statin: inactive; DENV2 CPE rescue: 47; PGC1a acetyl inh: inactive; SIRT5 inh: inactive
